Experimental data reported in ChEMBL document CHEMBL1149415, “Discovery and structure-activity relationship of antagonists of B-cell lymphoma 2 family proteins with chemopotentiation activity in vitro and in vivo” (J Med Chem, 2006).

Key:
Bcl-2-like protein 1 [1] = biological target: T1, Bcl-2-like protein 1 (Homo sapiens, UniProt Q07817); assay: Activity towards mouse FL5.12 cell line transfected with Bcl-XL in presence of 3% fetal bovine serum; format: functional
Procedure, shortened: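 Bcl-XL-transfected murine FL5.12 (IL-3 dependent) grown in RPMI with 10% FBS and WEHI-3B conditioned medium as the IL-3 source. Switched to IL-3-depleted, FBS-free medium for 2 days. Then placed in gelatin assay medium (3.4 mg/mL bovine gelatin) or 3% FBS assay medium. Serial compound dilutions added for 24 h. Viability read by MTS or CellTiter-Glo; duplicate values per determination; EC50.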
Target sequence in this assay (Q07817 whole entry): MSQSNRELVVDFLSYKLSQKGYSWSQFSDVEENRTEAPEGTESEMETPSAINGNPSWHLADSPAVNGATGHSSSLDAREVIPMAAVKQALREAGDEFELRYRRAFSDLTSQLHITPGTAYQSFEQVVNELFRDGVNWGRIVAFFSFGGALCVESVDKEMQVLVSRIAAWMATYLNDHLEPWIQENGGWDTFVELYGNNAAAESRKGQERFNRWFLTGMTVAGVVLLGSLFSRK

Bcl-2-like protein 1 [2] = biological target: T1, Bcl-2-like protein 1; assay: Binding affinity to Bcl-XL by fluorescence polarization assay
Target sequence in this assay (Q07817 whole entry): as above

Bcl-2-like protein 1 [3] = biological target: T1, Bcl-2-like protein 1; assay: Binding affinity to Bcl-XL in 1% human serum by fluorescence polarization assay
Target sequence in this assay (Q07817 whole entry): as above

[4] = biological target: Apoptosis regulator Bcl-2 (Homo sapiens, UniProt P10415); assay: Binding affinity to Bcl2 by fluorescence polarization assay
Bcl-2-like protein 1 [5] = biological target: T1, Bcl-2-like protein 1; assay: Binding affinity to Bcl-XL in 10% human serum by fluorescence polarization assay
Procedure, shortened: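 Competitive fluorescence polarization: serial compound dilutions compete with 30 nM f-Bad peptide (FITC-labelled) for 60 nM Bcl-XL. Human serum at 10% added to the assay buffer. Duplicate values per determination; Ki calculated.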
Target sequence in this assay (Q07817 whole entry): as above

Bcl-2-like protein 1 [6] = biological target: T1, Bcl-2-like protein 1; assay: Inhibitory activity against Bcl-XL in presence of HSA from 1% human serum
Procedure, shortened: (§1)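 Competitive fluorescence polarization assay: serial compound dilutions compete with 30 nM f-Bad peptide (FITC-labelled) for binding to 60 nM Bcl-XL. Human serum (1%) or individual serum proteins are added to the assay buffer. Protein levels: HSA 0.42 mg/mL, HSA-III 0.146 mg/mL, α1-acid glycoprotein 0.0095 mg/mL. IC50 is calculated from duplicate values per determination.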
Target sequence in this assay (Q07817 whole entry): as above

Bcl-2-like protein 1 [7] = biological target: T1, Bcl-2-like protein 1; assay: Inhibitory activity against Bcl-XL in presence of HSA3 from 1% human serum
Target sequence in this assay (Q07817 whole entry, looked up): as the sequence (Q07817 whole entry) above

Bcl-2-like protein 1 [8] = biological target: T1, Bcl-2-like protein 1; details: 10 uM
Target sequence in this assay (Q07817 whole entry): as above

Bcl-2-like protein 1 [9] = biological target: T1, Bcl-2-like protein 1; assay: Inhibitory activity against Bcl-XL in presence of alpha-1 acid glycoprotein from 1% human serum; procedure, shortened: as §1
Bcl-2-like protein 1 [10] = biological target: T1, Bcl-2-like protein 1; assay: Inhibitory activity against Bcl-XL in presence of 1% human serum; procedure, shortened: as §1
Albumin = Albumin (Homo sapiens, UniProt P02768); assay: Binding affinity for human serum albumin domain III
Albumin, sequence (P02768 whole entry, the tested form may be a part): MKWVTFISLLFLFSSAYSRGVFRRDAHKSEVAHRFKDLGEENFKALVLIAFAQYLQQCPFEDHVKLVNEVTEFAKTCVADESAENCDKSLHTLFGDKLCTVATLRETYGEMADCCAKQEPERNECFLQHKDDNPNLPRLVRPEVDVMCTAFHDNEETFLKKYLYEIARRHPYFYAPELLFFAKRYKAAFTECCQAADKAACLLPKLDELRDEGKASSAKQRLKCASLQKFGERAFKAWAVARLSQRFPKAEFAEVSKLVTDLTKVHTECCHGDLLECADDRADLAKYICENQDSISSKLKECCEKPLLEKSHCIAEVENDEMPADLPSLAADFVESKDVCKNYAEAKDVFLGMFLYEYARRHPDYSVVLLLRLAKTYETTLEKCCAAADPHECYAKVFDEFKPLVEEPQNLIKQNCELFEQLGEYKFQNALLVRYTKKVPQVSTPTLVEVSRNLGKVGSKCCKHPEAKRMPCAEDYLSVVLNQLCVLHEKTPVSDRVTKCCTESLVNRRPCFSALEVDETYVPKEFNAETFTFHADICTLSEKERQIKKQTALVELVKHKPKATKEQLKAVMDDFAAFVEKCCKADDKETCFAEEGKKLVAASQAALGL

Apoptosis regulator Bcl-2, sequence (P10415 whole entry): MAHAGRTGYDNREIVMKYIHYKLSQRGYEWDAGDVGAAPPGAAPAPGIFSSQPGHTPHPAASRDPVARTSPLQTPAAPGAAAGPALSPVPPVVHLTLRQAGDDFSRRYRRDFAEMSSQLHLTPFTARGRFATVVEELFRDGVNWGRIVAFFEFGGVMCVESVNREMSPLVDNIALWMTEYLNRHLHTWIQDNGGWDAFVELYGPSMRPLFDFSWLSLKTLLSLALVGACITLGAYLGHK

Row | SMILES | EC50 (Bcl-2-like protein 1 [1]) | Ki (Bcl-2-like protein 1 [2]) | Ki (Bcl-2-like protein 1 [3]) | Ki [4] | further results
1 | CN(C)C(=O)C[C@H](CSc1ccccc1)Nc1ccc(S(=O)(=O)NC(=O)c2ccc(N3CCC(C)(C)CC3)cc2)cc1[N+](=O)[O-] | 15000 nM | 3.1 nM | 1790 nM | 75 nM | 
2 | COc1cc(CCCO)ccc1-c1ccc(C(=O)NS(=O)(=O)c2ccc(NCCSc3ccccc3)c([N+](=O)[O-])c2)cc1 |  | 21.5 nM | 2960 nM | 721 nM | 
3 | COc1cc(C(=O)N(C)C)ccc1-c1ccc(C(=O)NS(=O)(=O)c2ccc(NCCSc3ccccc3)c([N+](=O)[O-])c2)cc1 |  | 471 nM | > 10000 nM | 1980 nM | 
4 | COc1cc(CCCN(C)C)ccc1-c1ccc(C(=O)NS(=O)(=O)c2ccc(NCCSc3ccccc3)c([N+](=O)[O-])c2)cc1 |  | 106 nM | 730 nM | 1230 nM | Ki (Bcl-2-like protein 1 [5]): 5660 nM
5 | COc1cc(CCC(=O)N(C)C)ccc1-c1ccc(C(=O)NS(=O)(=O)c2ccc(NCCSc3ccccc3)c([N+](=O)[O-])c2)cc1 |  | 38.9 nM | 1000 nM | 400 nM | 
6 | CC1(C)CCN(c2ccc(C(=O)NS(=O)(=O)c3ccc(N[C@H](CCN4CCOCC4)CSc4ccccc4)c([N+](=O)[O-])c3)cc2)CC1 | 7000 nM | 1.1 nM | > 10000 nM | 55 nM | 
7 | CC1(C)CCN(c2ccc(C(=O)NS(=O)(=O)c3ccc(NCCSc4ccccc4)c([N+](=O)[O-])c3)cc2)CC1 |  | 19 nM | 652 nM | 192 nM | 
8 | COc1cc(CCCN2CCOCC2)ccc1-c1ccc(C(=O)NS(=O)(=O)c2ccc(N[C@@H](CSc3ccccc3)CC(=O)N(C)C)c([N+](=O)[O-])c2)cc1 | 7630 nM | 1.7 nM | 1000 nM | 121 nM | 
9 | CN(C)C(=O)N1CCN(c2ccc(C(=O)NS(=O)(=O)c3ccc(NCCSc4ccccc4)c([N+](=O)[O-])c3)cc2)CC1 |  | 294 nM | 869 nM | 3540 nM | 
10 | CC(=O)N1CCN(c2ccc(C(=O)NS(=O)(=O)c3ccc(NCCSc4ccccc4)c([N+](=O)[O-])c3)cc2)CC1 |  | 894 nM | 2970 nM | > 10000 nM | 
11 | CC1(C)CCN(c2ccc(C(=O)NS(=O)(=O)c3ccc(N[C@@H](CCN4CCOCC4)CSc4ccccc4)c([N+](=O)[O-])c3)cc2)CC1 | 9310 nM | 75 nM | 6050 nM | 732 nM | 
12 | COc1cc(CC(=O)N(C)C)ccc1-c1ccc(C(=O)NS(=O)(=O)c2ccc(NCCSc3ccccc3)c([N+](=O)[O-])c2)cc1 |  | 251 nM | > 10000 nM | > 10000 nM | 
13 | COc1cc(CCCN2CCOCC2)ccc1-c1ccc(C(=O)NS(=O)(=O)c2ccc(N[C@H](CCCCN(C)C)CSc3ccccc3)c([N+](=O)[O-])c2)cc1 | 6000 nM | < 0.5 nM | 215 nM | 58.8 nM | 
14 | CC1(C)CCN(c2ccc(C(=O)NS(=O)(=O)c3ccc(N[C@H](CCCCN)CSc4ccccc4)c([N+](=O)[O-])c3)cc2)CC1 | 20800 nM | 1 nM | 256 nM | 231 nM | 
15 | CN(C)CCCC[C@H](CSc1ccccc1)Nc1ccc(S(=O)(=O)NC(=O)c2ccc(N3CCC(C)(C)CC3)cc2)cc1[N+](=O)[O-] | 3890 nM | 1.2 nM | 174 nM | 73 nM | 
16 | COc1cc(CCCN2CCOCC2)ccc1-c1ccc(C(=O)NS(=O)(=O)c2ccc(N[C@@H](CCN(C)C)CSc3ccccc3)c([N+](=O)[O-])c2)cc1 | 59200 nM | 250 nM | 1140 nM | 2160 nM | 
17 | COc1cc(CCCN2CCOCC2)ccc1-c1ccc(C(=O)NS(=O)(=O)c2ccc(N[C@H](CCCCN)CSc3ccccc3)c([N+](=O)[O-])c2)cc1 | 9000 nM | 0.8 nM | 29.6 nM | 70 nM | 
18 | O=C(NS(=O)(=O)c1ccc(NCCSc2ccccc2)c([N+](=O)[O-])c1)c1ccc(N2CCOCC2)cc1 |  | 1080 nM | > 10000 nM | > 10000 nM | 
19 | COc1cc(CCCN2CCOCC2)ccc1-c1ccc(C(=O)NS(=O)(=O)c2ccc(N[C@H](CCCN(C)C)CSc3ccccc3)c([N+](=O)[O-])c2)cc1 | 8600 nM | 0.9 nM | 71 nM | 317 nM | 
20 | COc1cc(CCCN2CCOCC2)ccc1-c1ccc(C(=O)NS(=O)(=O)c2ccc(N[C@H](CCN3CCOCC3)CSc3ccccc3)c([N+](=O)[O-])c2)cc1 | 2110 nM | < 0.5 nM | > 10000 nM | 165 nM | 
21 | O=C(NS(=O)(=O)c1ccc(NCCSc2ccccc2)c([N+](=O)[O-])c1)c1ccc(N2CCNCC2)cc1 |  | 2520 nM | > 10000 nM |  | 
22 | COc1cc(CN(C)C)ccc1-c1ccc(C(=O)NS(=O)(=O)c2ccc(NCCSc3ccccc3)c([N+](=O)[O-])c2)cc1 |  | 426 nM | 1000 nM | 4570 nM | 
23 | COc1cc(CCN(C)C)ccc1-c1ccc(C(=O)NS(=O)(=O)c2ccc(NCCSc3ccccc3)c([N+](=O)[O-])c2)cc1 |  | 665 nM | 998 nM | 3260 nM | 
24 | COc1cc(CCCN2CCOCC2)ccc1-c1ccc(C(=O)NS(=O)(=O)c2ccc(NCCSc3ccccc3)c([N+](=O)[O-])c2)cc1 |  | 10.4 nM | 580 nM | 402 nM | Ki (Bcl-2-like protein 1 [5]): 4300 nM
25 | CN(C)CC[C@@H](CSc1ccccc1)Nc1ccc(S(=O)(=O)NC(=O)c2ccc(N3CCC(C)(C)CC3)cc2)cc1[N+](=O)[O-] | 16100 nM | 252 nM | 3850 nM | 1260 nM | 
26 | O=C(NS(=O)(=O)c1ccc(NCCSc2ccccc2)c([N+](=O)[O-])c1)c1ccc(-c2ccc(F)cc2)cc1 |  | 36 nM | 2500 nM | 433 nM | IC50 (Bcl-2-like protein 1 [6]): > 10000 nM; IC50 (Bcl-2-like protein 1 [7]): 6300 nM; inhibition (Bcl-2-like protein 1 [8]): 1%; IC50 (Bcl-2-like protein 1 [9]): 122 nM; IC50 (Bcl-2-like protein 1 [10]): > 10000 nM
27 | COc1cc(CCCN2CCOCC2)ccc1-c1ccc(C(=O)NS(=O)(=O)c2ccc(N[C@H](CCN(C)C)CSc3ccccc3)c([N+](=O)[O-])c2)cc1 | 2080 nM | < 0.5 nM | 148 nM | 116 nM | Kd (Albumin): 94000 nM
28 | CC(C)(C)OC(=O)N1CCN(c2ccc(C(=O)NS(=O)(=O)c3ccc(NCCSc4ccccc4)c([N+](=O)[O-])c3)cc2)CC1 |  | 396 nM | 3350 nM | 2880 nM | 
29 | CN(C)CCC[C@H](CSc1ccccc1)Nc1ccc(S(=O)(=O)NC(=O)c2ccc(N3CCC(C)(C)CC3)cc2)cc1[N+](=O)[O-] | 14100 nM | 2.6 nM | 728 nM | 92.1 nM | 
30 | COc1cc(CCC(=O)N2CCOCC2)ccc1-c1ccc(C(=O)NS(=O)(=O)c2ccc(NCCSc3ccccc3)c([N+](=O)[O-])c2)cc1 |  | 57.9 nM | 790 nM | 366 nM | 
